Measurements taken from ChEMBL document CHEMBL4316581, “Efforts in redesigning the antileukemic drug 6-thiopurine: decreasing toxic side effects while maintaining efficacy” (Medchemcomm, 2019).
Values belong to the compound of their own block, whether it stands above or below them.

Assays:
[1] = target: T1, UDP-glucose 6-dehydrogenase (Rattus norvegicus, UniProt O70199); assay: Inhibition of UDPGDH in rat hepatocytes after 20 to 120 secs by UV/Vis spectrophotometric analysis; type: cell-based
T1 sequence (O70199 whole entry): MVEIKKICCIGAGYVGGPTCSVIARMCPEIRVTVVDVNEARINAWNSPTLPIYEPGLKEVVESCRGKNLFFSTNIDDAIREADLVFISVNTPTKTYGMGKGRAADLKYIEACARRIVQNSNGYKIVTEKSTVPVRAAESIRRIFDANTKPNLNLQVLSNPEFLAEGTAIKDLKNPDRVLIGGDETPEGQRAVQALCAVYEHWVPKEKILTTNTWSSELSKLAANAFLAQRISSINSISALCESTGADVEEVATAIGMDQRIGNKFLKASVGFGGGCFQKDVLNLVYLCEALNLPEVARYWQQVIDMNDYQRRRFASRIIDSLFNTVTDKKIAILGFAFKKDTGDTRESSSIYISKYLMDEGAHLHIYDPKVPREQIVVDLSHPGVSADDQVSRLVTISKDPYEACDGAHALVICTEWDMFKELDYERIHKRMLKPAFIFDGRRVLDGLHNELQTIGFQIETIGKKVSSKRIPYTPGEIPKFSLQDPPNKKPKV
Summary of the method: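 Purified UDPGDH (0.1 unit/mL) was assayed spectrophotometrically at 340 nm and 25 °C in 150 mM Gly-Gly with saturating 3 mM NAD+. UDPG was varied (0.1, 0.05, 0.025, 0.02 mM) at several inhibitor concentrations. After 2 min thermal equilibration, the initial absorbance-versus-time rate was recorded. Runs were in triplicate; averaged slopes were plotted to derive inhibition values.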

REH = assay: Cytotoxicity against human REH cells assessed as reduction in cell viability […] by Alamar Blue assay; type: functional, cell-based
[2] = target: T2, UDP-glucuronosyltransferase 1A1 (Rattus norvegicus, UniProt Q64550); assay: Inhibition of UGT1A in rat hepatocytes preincubated for 2 mins followed by UDPGA addition measured after 45 mins by HPLC analysis; type: ADME, cell-based
T2 sequence (Q64550 whole entry): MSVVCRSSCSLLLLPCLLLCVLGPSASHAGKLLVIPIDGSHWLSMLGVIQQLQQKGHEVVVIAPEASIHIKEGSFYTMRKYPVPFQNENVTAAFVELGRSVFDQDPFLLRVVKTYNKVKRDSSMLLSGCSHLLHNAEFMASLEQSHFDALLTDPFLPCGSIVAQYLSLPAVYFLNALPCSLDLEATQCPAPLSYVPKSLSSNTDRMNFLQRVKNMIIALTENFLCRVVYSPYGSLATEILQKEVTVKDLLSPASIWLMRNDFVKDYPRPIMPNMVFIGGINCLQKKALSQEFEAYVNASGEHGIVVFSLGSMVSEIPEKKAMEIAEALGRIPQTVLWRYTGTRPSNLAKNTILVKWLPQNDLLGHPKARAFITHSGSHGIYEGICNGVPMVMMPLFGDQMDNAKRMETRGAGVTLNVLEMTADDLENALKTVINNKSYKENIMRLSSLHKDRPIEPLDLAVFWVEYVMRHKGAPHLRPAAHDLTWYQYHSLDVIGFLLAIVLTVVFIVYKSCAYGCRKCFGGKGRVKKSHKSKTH
Summary of the method: (§1)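 Rat liver microsomes (100 µg protein/mL) were used, with alamethicin 22 µg/mL, bilirubin 10 µM and MgCl2 0.88 mM in 50 mM potassium phosphate pH 7.4, at 37 °C with shaking under minimal light. Purine or no-purine control was preincubated 2 min before UDPGA (3.5 mM) started the reaction. Reactions were stopped with ice-cold methanol containing 200 mM ascorbic acid and centrifuged. Unconjugated bilirubin and mono- and diglucuronides were quantified by gradient HPLC against bilirubin calibration curves over a 45-min time course.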

[3] = target: T1, UDP-glucose 6-dehydrogenase; assay: Inhibition of UDPGDH in rat hepatocytes assessed as increase in unconjugated bilirubin level at 10 uM preincubated for 2 mins followed by UDPGA addition measured after 45 mins by HPLC analysis relative to control; type: cell-based; set-up: scale not given: the % may be the effect or the level left; details: 0.75 h; summary of the method: as §1
[4] = target: T1, UDP-glucose 6-dehydrogenase; assay: Inhibition of UDPGDH in rat hepatocytes assessed as decrease in bilirubin diglucuronide level at 5 to 10 uM preincubated for 2 mins followed by UDPGA addition measured after 45 mins by HPLC analysis; type: cell-based; details: 0.75 h; summary of the method: as §1
[5] = target: T3, UDPGDH (UDP-glucose 6-dehydrogenase) (Rattus norvegicus, UniProt O70199); assay: Inhibition of UDPGDH in rat hepatocytes assessed as decrease in bilirubin diglucuronide level at 5 uM preincubated for 2 mins followed by UDPGA addition measured after 45 mins by HPLC analysis relative to control; type: cell-based; details: probe bilirubin (readout: bilirubin diglucuronide level); summary of the method: as §1
T3 sequence (O70199 whole entry): T1 sequence (O70199 whole entry)

[6] = target: T1, UDP-glucose 6-dehydrogenase; assay: Inhibition of UDPGDH in rat hepatocytes assessed as decrease in bilirubin diglucuronide level at 10 uM preincubated for 2 mins followed by UDPGA addition measured after 45 mins in presence of regorafenib by HPLC analysis; type: cell-based; details: 0.75 h
[7] = target: T1, UDP-glucose 6-dehydrogenase; assay: Inhibition of UDPGDH in rat hepatocytes assessed as increase in unconjugated bilirubin level at 5 uM preincubated for 2 mins followed by UDPGA addition measured after 45 mins by HPLC analysis relative to control; type: cell-based; set-up: scale not given: the % may be the effect or the level left; details: 0.75 h; summary of the method: as §1
[8] = target: T3, UDPGDH (UDP-glucose 6-dehydrogenase); assay: Inhibition of UDPGDH in rat hepatocytes assessed as decrease in bilirubin monoglucuronide level at 10 uM preincubated for 2 mins followed by UDPGA addition measured after 45 mins by HPLC analysis relative to control; type: cell-based; details: probe bilirubin (readout: bilirubin monoglucuronide level); summary of the method: as §1
[9] = target: T2, UDP-glucuronosyltransferase 1A1; assay: Inhibition of UGT1A in rat hepatocytes assessed as decrease in bilirubin monoglucuronide level at 75 uM preincubated for 2 mins followed by UDPGA addition measured after 45 mins by HPLC analysis; type: ADME, cell-based; details: 0.75 h; summary of the method: as §1
[10] = target: T1, UDP-glucose 6-dehydrogenase; assay: Inhibition of UDPGDH in rat hepatocytes assessed as decrease in bilirubin diglucuronide level at 10 uM after 45 mins in presence of UDPGA by HPLC analysis; type: cell-based; details: 0.75 h; summary of the method: as §1
[11] = target: T3, UDPGDH (UDP-glucose 6-dehydrogenase); assay: Inhibition of UDPGDH in rat hepatocytes assessed as decrease in bilirubin diglucuronide level at 10 uM preincubated for 2 mins followed by UDPGA addition measured after 45 mins by HPLC analysis relative to control; type: cell-based; details: probe bilirubin (readout: bilirubin diglucuronide level); summary of the method: as §1
[12] = target: T2, UDP-glucuronosyltransferase 1A1; assay: Inhibition of UGT1A in rat hepatocytes assessed as increase in unconjugated bilirubin level at 75 uM preincubated for 2 mins followed by UDPGA addition measured after 45 mins by HPLC analysis; type: ADME, cell-based; details: 0.75 h; summary of the method: as §1
[13] = target: T3, UDPGDH (UDP-glucose 6-dehydrogenase); assay: Inhibition of UDPGDH in rat hepatocytes assessed as decrease in bilirubin monoglucuronide level at 5 uM preincubated for 2 mins followed by UDPGA addition measured after 45 mins by HPLC analysis relative to control; type: cell-based; details: probe bilirubin (readout: bilirubin monoglucuronide level); summary of the method: as §1
[14] = target: T1, UDP-glucose 6-dehydrogenase; assay: Inhibition of UDPGDH in rat hepatocytes assessed as decrease in bilirubin monoglucuronide level at 10 uM preincubated for 2 mins followed by UDPGA addition measured after 45 mins in presence of regorafenib by HPLC analysis; type: cell-based; details: 0.75 h
[15] = target: T2, UDP-glucuronosyltransferase 1A1; assay: Inhibition of UGT1A in rat hepatocytes assessed as decrease in bilirubin diglucuronide level at 75 uM preincubated for 2 mins followed by UDPGA addition measured after 45 mins by HPLC analysis; type: ADME, cell-based; details: 0.75 h; summary of the method: as §1
[16] = target: T3, UDPGDH (UDP-glucose 6-dehydrogenase); assay: Inhibition of UDPGDH in rat hepatocytes assessed as decrease in bilirubin monoglucuronide level at 25 uM preincubated for 2 mins followed by UDPGA addition measured after 45 mins by HPLC analysis relative to control; type: cell-based; details: probe bilirubin (readout: bilirubin monoglucuronide level); summary of the method: as §1
[17] = target: T3, UDPGDH (UDP-glucose 6-dehydrogenase); assay: Inhibition of UDPGDH in rat hepatocytes assessed as increase in unconjugated bilirubin level at 25 uM preincubated for 2 mins followed by UDPGA addition measured after 45 mins by HPLC analysis relative to control; type: cell-based; details: probe bilirubin (readout: unconjugated bilirubin level); summary of the method: as §1
[18] = target: T3, UDPGDH (UDP-glucose 6-dehydrogenase); assay: Inhibition of UDPGDH in rat hepatocytes assessed as decrease in bilirubin monoglucuronide level at 50 uM preincubated for 2 mins followed by UDPGA addition measured after 45 mins by HPLC analysis relative to control; type: cell-based; details: probe bilirubin (readout: bilirubin monoglucuronide level); summary of the method: as §1
[19] = target: T3, UDPGDH (UDP-glucose 6-dehydrogenase); assay: Inhibition of UDPGDH in rat hepatocytes assessed as decrease in bilirubin diglucuronide level at 25 uM preincubated for 2 mins followed by UDPGA addition measured after 45 mins by HPLC analysis relative to control; type: cell-based; details: probe bilirubin (readout: bilirubin diglucuronide level); summary of the method: as §1
[20] = target: T3, UDPGDH (UDP-glucose 6-dehydrogenase); assay: Inhibition of UDPGDH in rat hepatocytes assessed as decrease in bilirubin diglucuronide level at 50 uM preincubated for 2 mins followed by UDPGA addition measured after 45 mins by HPLC analysis relative to control; type: cell-based; details: probe bilirubin (readout: bilirubin diglucuronide level); summary of the method: as §1
[21] = target: T4, UGT1A (UDP-glucuronosyltransferase 1A1) (Rattus norvegicus, UniProt Q64550); assay: Inhibition of UGT1A in rat hepatocytes assessed as decrease in bilirubin monoglucuronide level at 10 uM preincubated for 2 mins followed by UDPGA addition measured after 45 mins by HPLC analysis relative to control; type: ADME, cell-based; details: probe bilirubin (readout: bilirubin monoglucuronide level); summary of the method: as §1
T4 sequence (Q64550 whole entry): T2 sequence (Q64550 whole entry)

[22] = target: T2, UDP-glucuronosyltransferase 1A1; assay: Inhibition of UGT1A in rat hepatocytes assessed as decrease in bilirubin monoglucuronide level at 10 uM after 45 mins in presence of UDPGA by HPLC analysis; type: ADME, cell-based; details: 0.75 h; summary of the method: as §1
[23] = target: T2, UDP-glucuronosyltransferase 1A1; assay: Inhibition of UGT1A in rat hepatocytes assessed as decrease in bilirubin diglucuronide level at 10 uM after 45 mins in presence of UDPGA by HPLC analysis; type: ADME, cell-based; details: 0.75 h; summary of the method: as §1
[24] = target: T4, UGT1A (UDP-glucuronosyltransferase 1A1); assay: Inhibition of UGT1A in rat hepatocytes assessed as decrease in bilirubin diglucuronide level at 10 uM preincubated for 2 mins followed by UDPGA addition measured after 45 mins by HPLC analysis relative to control; type: ADME, cell-based; details: probe bilirubin (readout: bilirubin diglucuronide level); summary of the method: as §1

SMILES: Sc1ncnc2[nH]c(Cl)nc12
Ki [1]: 163 µM
IC50 (REH): 3.95 µM

SMILES: Oc1nc2c(S)ncnc2[nH]1
Ki [1]: 14 µM
IC50 (REH): 9.91 µM
Ki [2]: > 100 µM

SMILES: COc1cccc2c1C(=O)c1c(O)c3c(c(O)c1C2=O)C[C@@](O)(C(=O)CO)C[C@@H]3O[C@H]1C[C@H](N)[C@H](O)[C@H](C)O1 [DOXORUBICIN]
IC50 (REH): 0.285 µM

SMILES: CNC(=O)c1cc(Oc2ccc(NC(=O)Nc3ccc(Cl)c(C(F)(F)F)c3)c(F)c2)ccn1 [REGORAFENIB]
inhibition at 0.75 h, 10 µM [21]: 89%
inhibition (INH) [22]: Active
inhibition (INH) [23]: Active
inhibition at 0.75 h, 10 µM [24]: 96%

More lines, main results first:

Ki [1]: 54 µM
Ki [2]: > 100 µM
SMILES: O=c1[nH]c(=S)c2nc[nH]c2[nH]1
IC50 (REH): > 10 µM

Activity [3]: 42%
inhibition (INH) [4]: Active
inhibition at 0.75 h, 5 µM [5]: 76%
inhibition (INH) [6]: Active
Ki [1]: 7 µM
Activity [7]: 31%
inhibition at 0.75 h, 10 µM [8]: 81%
inhibition (INH) [9]: Not Active
inhibition (INH) [10]: Not Active
inhibition at 0.75 h, 10 µM [11]: 86%
inhibition (INH) [12]: Not Active
inhibition at 0.75 h, 5 µM [13]: 71%
inhibition (INH) [14]: Active
inhibition (INH) [15]: Not Active
Ki [2]: > 100 µM
SMILES: O=c1[nH]c(=S)c2[nH]c(=O)[nH]c2[nH]1
IC50 (REH): > 10 µM

Ki [1]: 192 µM
SMILES: Sc1ncnc2[nH]c(Br)nc12
IC50 (REH): 9.54 µM

Ki [1]: 215 µM
SMILES: Fc1nc2c(S)ncnc2[nH]1
IC50 (REH): 4.71 µM

inhibition (INH) [4]: Active
Ki [1]: 288 µM
inhibition (INH) [9]: Not Active
inhibition at 0.75 h, 25 µM [16]: 19%
inhibition at 0.75 h, 25 µM [17]: 19%
inhibition at 0.75 h, 50 µM [18]: 28%
inhibition (INH) [12]: Not Active
inhibition at 0.75 h, 25 µM [19]: 12%
inhibition at 0.75 h, 50 µM [20]: 26%
inhibition (INH) [15]: Not Active
Ki [2]: > 100 µM
SMILES: Sc1ncnc2nc[nH]c12 [MERCAPTOPURINE ANHYDROUS]
IC50 (REH): 2.94 µM
